Paper PMC4733660 (Organic & biomolecular chemistry, 2010)
Read-outs that look alike come from different tables or passages of the source.

Key:
Assay type in all cases: biochemical
[1] = target: T1, formaldehyde dehydrogenase (FDH) (Pseudomonas putida, UniProt P46154); assay: FDH counterscreen, spectrophotometric assay; settings: enzyme concentration 50 μM, 200 μM compound concentration
T1 sequence (P46154 1-399): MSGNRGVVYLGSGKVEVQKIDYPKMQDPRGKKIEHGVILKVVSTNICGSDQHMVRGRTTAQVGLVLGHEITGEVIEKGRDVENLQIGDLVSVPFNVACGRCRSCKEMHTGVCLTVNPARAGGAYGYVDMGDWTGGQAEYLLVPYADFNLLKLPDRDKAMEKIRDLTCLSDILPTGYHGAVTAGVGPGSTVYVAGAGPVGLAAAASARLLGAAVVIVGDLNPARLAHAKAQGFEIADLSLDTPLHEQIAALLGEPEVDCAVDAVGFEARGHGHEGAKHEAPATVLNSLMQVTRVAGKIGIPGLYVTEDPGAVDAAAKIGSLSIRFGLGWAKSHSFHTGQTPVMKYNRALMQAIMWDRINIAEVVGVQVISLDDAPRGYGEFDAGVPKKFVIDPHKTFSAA
How it was run: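 Counterscreen run on the coupling enzyme alone to exclude false JMJD2E hits from FDH inhibition. FDH turnover of formaldehyde with NAD+ followed spectrophotometrically. Enzyme 50 μM; test compound at 200 μM; activity expressed as residual % of uninhibited FDH.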

PHD2 = PHD2 (Homo sapiens, UniProt Q9GZT9); assay: PHD2 fluorescence-based; settings: for PHD2 Residual Activity (%): HTRF-based assay, enzyme concentration 20 nM, 400 μM compound concentration; for PHD2 inhibition (in words): 400 μM inhibitor concentration
JMJD2E = target: T2, JMJD2E (Homo sapiens, UniProt B2RXH2); assay: FDH-coupled spectrophotometric turnover assay of JMJD2E; settings: for JMJD2E Residual Activity (%): enzyme concentration 400 nM, 200 μM compound concentration
T2 sequence (B2RXH2 1-506): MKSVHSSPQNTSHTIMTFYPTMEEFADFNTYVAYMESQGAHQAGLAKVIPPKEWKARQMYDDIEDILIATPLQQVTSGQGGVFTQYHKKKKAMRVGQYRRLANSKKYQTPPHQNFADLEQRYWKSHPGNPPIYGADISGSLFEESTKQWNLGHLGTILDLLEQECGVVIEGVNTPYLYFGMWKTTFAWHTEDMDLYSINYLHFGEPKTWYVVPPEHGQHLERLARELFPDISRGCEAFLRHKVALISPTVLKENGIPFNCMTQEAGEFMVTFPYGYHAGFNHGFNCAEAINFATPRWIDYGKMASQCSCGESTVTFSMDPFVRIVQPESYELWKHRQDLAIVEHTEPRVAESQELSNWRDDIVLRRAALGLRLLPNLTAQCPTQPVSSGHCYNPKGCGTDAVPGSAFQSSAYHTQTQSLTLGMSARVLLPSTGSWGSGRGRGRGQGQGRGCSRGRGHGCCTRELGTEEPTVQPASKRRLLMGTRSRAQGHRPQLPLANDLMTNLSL

Chain of PHD2 (Q9GZT9 whole entry): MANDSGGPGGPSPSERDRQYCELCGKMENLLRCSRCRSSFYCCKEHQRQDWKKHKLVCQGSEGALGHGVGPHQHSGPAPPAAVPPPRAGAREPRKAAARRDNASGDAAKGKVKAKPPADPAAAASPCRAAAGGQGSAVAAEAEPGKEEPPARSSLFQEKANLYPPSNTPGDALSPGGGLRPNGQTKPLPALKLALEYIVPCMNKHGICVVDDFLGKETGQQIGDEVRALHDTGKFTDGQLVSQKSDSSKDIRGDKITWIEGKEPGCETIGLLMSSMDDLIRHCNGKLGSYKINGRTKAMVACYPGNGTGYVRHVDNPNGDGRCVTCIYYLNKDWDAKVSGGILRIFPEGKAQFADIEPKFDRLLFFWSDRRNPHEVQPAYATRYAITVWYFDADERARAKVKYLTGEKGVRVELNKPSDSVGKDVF

SMILES | FDH Residual Activity (%) [1] [%] | PHD2 Residual Activity (%) (PHD2) | JMJD2E Residual Activity (%) (JMJD2E; FDH-coupled assay) | IC50 (JMJD2E) [µM] | JMJD2E inhibition (in words) (JMJD2E; FDH-coupled assay) | PHD2 inhibition (in words) (PHD2) | IC50 (JMJD2E; read-out: JMJD2E IC50, FDH-coupled assay) [µM]
O=C(O)c1ccnc(C(=O)O)c1 [Compound 5, 2,4-pyridine dicarboxylic acid, reference compound] | 100 | 22 | 0 |  |  |  | 
O=C(O)c1ccnc(C(=O)O)c1-c1ccccc1 [Compound 34, 3-Phenylpyridine-2,4-dicarboxylic acid] | 100 | 100 | 84 |  |  |  | 
O=C(O)c1ccnc(C(=O)O)c1/C=C/c1ccccc1 [Compound 35, (E)-3-Styrylpyridine-2,4-dicarboxylic acid] | 87 | 85 | 25 | 66 | some recovery of inhibitory potency |  | 
O=C(O)c1ccnc(C(=O)O)c1Oc1ccccc1 [Compound 36, 3-Phenoxypyridine-2,4-dicarboxylic acid] | 91 | 88 | 48 |  | inactive | inactive | 
O=C(O)c1ccnc(C(=O)O)c1Nc1ccccc1 [Compound 37, 3-(Phenylamino)pyridine-2,4-dicarboxylic acid] | 83 | 100 | 0 |  | potent | do not inhibit PHD2 | 
Nc1c(C(=O)O)ccnc1C(=O)O [Compound 50, 3-amino-2,4-PDCA] |  | 23 |  |  | highly active |  | ~0.1
